From publication PMC5269458 (Metallomics : integrated biometal science, 2017)
Values after ≈ are worked out from the molar mass of the structure shown. Like-named read-outs stand apart in the source and are kept apart here. Marks after values point to notes of the source that are not given here.

Tests used:
[1] = tested on: wild-type C. neoformans H99; experiment: Growth inhibition; assay type: cell-based, Cryptococcus neoformans; conditions: for Minimum inhibitory concentration (MIC) / MIC: 30 °C; for effect of added Ag(I) on MIC: 10 μM supplemental Ag(I); for effect of added Cu(II) on MIC: 10 μM supplemental Cu(II); for effect of added Fe(III) on MIC: 10 μM supplemental Fe(III); for effect of added Zn(II) on MIC: 10 μM supplemental Zn(II); for growth compared to no treatment at 48 h: 100 μM compound, no supplemental Cu; for effect of supplemental Cu on the growth inhibition by the compound: 1 mM Cu, high compound concentration (100 μM; CQ 50 μM); for MIC: Cryptococcus neoformans, read-out: Minimum inhibitory concentration (MIC), supplemental [Cu] 1 mM (CuSO4)
WT C. neoformans [2] = experiment: Fungicidal assay; assay type: cell-based, Cryptococcus neoformans; conditions: 24 h in liquid culture, PyS 3 μM
[3] = tested on: ctr1Δctr4Δ mutant strain of C. neoformans; experiment: Growth recovery of Cu-import deficient mutant in YPEG medium; assay type: cell-based, Cryptococcus neoformans; conditions: YPEG medium without supplemental Cu, micromolar compound, 48 h
Conditional Cu [4] = assay type: binding
Conditional Cu [5] = assay type: binding; conditions: for competition for Cu(I) with BCA or ferrozine: pH 7.4, anaerobic
[6] = Calcein competition assay for Cu; assay type: binding; conditions: 100 μM compound; HEPES pH 7.4 and SC medium pH 4.5
[7] = tested on: C. neoformans wild type, H99 cells; assay type: cell-based, Cryptococcus neoformans; conditions: SC medium; for cellular metal content compared to the other conditions: 10 μM ligand
Stoichiometry with Cu [8] = assay type: binding; conditions: 5% DMSO in universal buffer, pH 7.4, anaerobic
How it was run: (§1)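 Ligand–Cu mixtures were made in 5% DMSO in Britton–Robinson universal buffer, pH 7.4. Total metal plus ligand concentration was held constant while the Cu mole fraction was varied from 0.1 to 1.0, and samples were read by UV-vis. Ligand stocks were 100 mM in DMSO. For Cu(I), the buffer (0.04 M […], H3PO4, CH3CO2H) was deoxygenated, samples were prepared and measured anaerobically in a glove box, and stock concentration was set by BCA titration at 562 nm.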

[9] = pH 7.4; ref Smith, R. M.; Martell, A. E.; Motekaitis, R. J, 2007; cited from earlier work
WT C. neoformans [10] = conditions: with 10 μM Cu; cited from earlier work
[11] = tested on: ctr1Δctr4Δ mutant strain of C. neoformans; conditions: YPEG medium; cited from earlier work
Stoichiometry with Cu [12] = assay type: binding; conditions: 5% DMSO in universal buffer, pH 7.4
How it was run: as §1

[13] = cited from earlier work
[14] = no supplemental Cu ([Cu] 0 mM), SC medium, 48 h
[15] = supplemental [Cu] 0.01 mM (CuSO4), SC medium, 48 h
[16] = supplemental [Cu] 1 mM (CuSO4), SC medium, 48 h
[17] = with 10 μM CuSO4, ThM above 6 μM
[18] = conditional, universal buffer pH 7.4, competition with PAR
[19] = negative log of free [Cu] at pH 7.4, total ligand 10 μM, total Cu 1 μM
[20] = conditional, universal buffer pH 7.4, competition with BCA
[21] = 10 μM ligand co-incubated with 10 μM CuSO4, 1 h

SMILES: Cc1cc(-c2ccc(S(=O)(=O)O)cc2)c2ccc3c(-c4ccc(S(=O)(=O)O)cc4)cc(C)nc3c2n1 [BCS, bathocuproine disulfonic acid]
- Minimum inhibitory concentration (MIC) [1, 14]: higher than 100 μM

SMILES: Cc1occc(=S)c1O [ThM, thiomaltol]
- effect of added Ag(I) on MIC ([1]; 48 h): no effect
- effect of added Cu(II) on MIC ([1]; 48 h): significant decrease
- effect of added Fe(III) on MIC ([1]; 48 h): did not significantly affect
- effect of added Zn(II) on MIC ([1]; 48 h): did not significantly affect
- Minimum inhibitory concentration (MIC) [1, 14]: >100 µM
- MIC in the presence of added Cu ([1]; range over low (10 μM) and high (1 mM) supplemental Cu, SC medium, 48 h): 6 to 25 µM
- Minimum inhibitory concentration (MIC) [1, 15]: 6 µM (≈ 0.853 µg/mL)
- Minimum inhibitory concentration (MIC) [1, 16]: 25 µM (≈ 3.55 µg/mL)
- fungicidal or fungistatic activity (CFU) (WT C. neoformans [2]; [17]): fungicidal
- fungicidal or fungistatic activity (CFU) (WT C. neoformans [2]; without Cu, ThM 100 μM): fungistatic
- restoration of growth of ctr1Δctr4Δ mutant [3]: restored to near wild type levels
- Cu(II) log KML2 (Conditional Cu [4]; [18]): ≥20 ^b
- pCu(II) (Conditional Cu [4]; [19]): ≥15
- Cu(I) log KML2 (Conditional Cu [5]; [20]): 16.4 ± 0.1
- pCu(I) (Conditional Cu [5]; [19]): 12.2
- competition with calcein for Cu(II) [6]: able to compete effectively for Cu(II) at both pH values
- cell-associated Cu, Fe and Zn content ([7]; 10 μM ligand alone, 1 h): Metal accumulation did not occur
- cell-associated Cu, Fe and Zn content [7, 21]: hyper accumulation of Cu, Zn, and Fe
- stoichiometry with Cu(I) (Stoichiometry with Cu [8]): Bis complexes

SMILES: O=C(O)c1ccc(-n2nc(-c3ccccc3O)nc2-c2ccccc2O)cc1 [deferasirox]
- growth compared to no treatment at 48 h ([1]; SC medium): decrease in growth
- effect of supplemental Cu on the growth inhibition by the compound [1]: reversed

SMILES: O=C(N/N=C/c1ccccc1O)c1ccncc1 [SIH, salicylaldehyde isonicotinoyl hydrazine]
- Minimum inhibitory concentration (MIC) [1, 14]: higher than 100 μM
- growth with compound in combination with Cu ([1]; with 1 mM Cu, SC medium, 48 h): inhibited growth slightly

SMILES: [SH-].[SH-].[S]=[Mo]=[S] [TTM, tetrathiomolybdate]
- growth compared to no treatment at 48 h ([1]; SC medium): decrease in growth
- effect of supplemental Cu on the growth inhibition by the compound [1]: reversed
- Minimum inhibitory concentration (MIC) [1, 14]: higher than 100 μM

SMILES: Cc1c(O)c(=O)ccn1C [Dfp, deferiprone]
- Minimum inhibitory concentration (MIC) [1, 16]: >100 µM
- restoration of growth of ctr1Δctr4Δ mutant [3]: unable to restore growth
- Cu(II) log KML2 (Conditional Cu [4]; [18]): 15.3 ± 0.3
- pCu(II) (Conditional Cu [4]; [19]): 11.1
- competition for Cu(I) with BCA or ferrozine (Conditional Cu [5]): did not compete
- cell-associated Cu, Fe and Zn content [7, 21]: did not dramatically alter cellular metal content
- cellular metal content compared to the other conditions ([7]; 1 h): decreased cellular metal content

SMILES: Oc1cccc2cccnc12 [Compound 8HQ, 8-hydroxyquinoline]
- effect of added Ag(I) on MIC ([1]; 48 h): no effect
- effect of added Cu(II) on MIC ([1]; 48 h): significant decrease
- effect of added Fe(III) on MIC ([1]; 48 h): did not significantly affect
- effect of added Zn(II) on MIC ([1]; 48 h): did not significantly affect
- MIC ([1]; 48 h, SC medium, 48 h): 6 µM (≈ 0.871 µg/mL)
- Minimum inhibitory concentration (MIC) [1, 14]: >100 µM
- pCu(II) (Conditional Cu [4]; pH 7.4): 18.7
- competition with calcein for Cu(II) [6]: largest pH dependence
- Cu(II) log KML2 [9]: 22.9 ± 0.1 ^a
- fungicidal activity (viable fungi) (WT C. neoformans [10]): absence of detectable viable fungi
- restoration of growth of ctr1Δctr4Δ mutant [11]: recover growth

SMILES: Oc1c(I)cc(Cl)c2cccnc12 [CQ, clioquinol]
- effect of supplemental Cu on the growth inhibition by the compound [1]: completely abrogated
- MIC ([1]; 48 h, SC medium, 48 h): > 50 µM
- restoration of growth of ctr1Δctr4Δ mutant [3]: unable to restore growth

SMILES: Cc1occc(=O)c1O [Mal, maltol]
- restoration of growth of ctr1Δctr4Δ mutant [3]: unable to restore growth
- Cu(II) log KML2 (Conditional Cu [4]; [18]): 12.2 ± 0.3
- pCu(II) (Conditional Cu [4]; [19]): 8.0
- competition for Cu(I) with BCA or ferrozine (Conditional Cu [5]): did not compete
- cell-associated Cu, Fe and Zn content [7, 21]: did not dramatically alter cellular metal content

SMILES: CCN(CC)C(=S)SSC(=S)N(CC)CC [DSF, disulfiram]
- MIC ([1]; 48 h, SC medium, 48 h): 6 µM (≈ 1.78 µg/mL)
- restoration of growth of ctr1Δctr4Δ mutant [3]: restored to near wild type levels

SMILES: O=C(O)CN(CCN(CC(=O)O)CC(=O)O)CC(=O)O [EDTA, ethylenediamine tetraacetic acid]
- growth compared to no treatment at 48 h ([1]; SC medium): decrease in growth
- effect of supplemental Cu on the growth inhibition by the compound [1]: reversed

SMILES: Cc1c(O)c(=S)ccn1C [ThDfp]
- growth compared to no treatment at 48 h ([1]; SC medium): decrease in growth
- effect of supplemental Cu on the growth inhibition by the compound [1]: reversed
- Minimum inhibitory concentration (MIC) [1, 14]: >100 µM
- Minimum inhibitory concentration (MIC) [1, 15]: >100 µM
- Minimum inhibitory concentration (MIC) [1, 16]: >100 µM
- restoration of growth of ctr1Δctr4Δ mutant [3]: unable to restore growth
- Cu(II) log KML2 (Conditional Cu [4]; [18]): ≥20 ^b
- pCu(II) (Conditional Cu [4]; [19]): ≥15
- Cu(I) log KML2 (Conditional Cu [5]; [20]): 16.4 ± 0.2
- pCu(I) (Conditional Cu [5]; [19]): 12.2
- competition with calcein for Cu(II) [6]: able to compete effectively for Cu(II) at both pH values
- cell-associated Cu, Fe and Zn content [7, 21]: did not dramatically alter cellular metal content
- cellular metal content compared to the other conditions ([7]; 1 h): decreased cellular metal content
- stoichiometry with Cu(II) (Stoichiometry with Cu [12]): 2L:1Cu(II)
- stoichiometry with Cu(I) (Stoichiometry with Cu [8]): Bis complexes

SMILES: O=C(O)c1cc(-c2cc(C(=O)O)c3ccccc3n2)nc2ccccc12.O=C(O)c1cc(-c2cc(C(=O)O)c3ccccc3n2)nc2ccccc12.[Cu+] [[Cu^I(BCA)2]^3−]
- Log K ([13]; constant in fitting model, universal buffer pH 7.4 with 5% DMSO): 17.7[45]

SMILES: O=S(=O)([O-])c1ccc(-c2nnc(-c3ccccn3)nc2-c2ccc(S(=O)(=O)[O-])cc2)cc1.[Na+].[Na+] [ferrozine]
- log KFz2Cu ([13]; Cu(I) complex): 15.1

SMILES: [O-][n+]1ccccc1S [PyS, pyrithione]
- effect of added Ag(I) on MIC ([1]; 48 h): significantly lowered
- effect of added Cu(II) on MIC ([1]; 48 h): significant decrease
- effect of added Fe(III) on MIC ([1]; 48 h): did not significantly affect
- effect of added Zn(II) on MIC ([1]; 48 h): did not significantly affect
- MIC ([1]; 48 h, SC medium, 48 h): 6 µM (≈ 0.763 µg/mL)
- fungicidal or fungistatic activity (CFU) (WT C. neoformans [2]; [17]): fungicidal
- fungicidal or fungistatic activity (CFU) (WT C. neoformans [2]; without Cu, ThM 100 μM): fungicidal
- restoration of growth of ctr1Δctr4Δ mutant [3]: restored to near wild type levels
- Cu(II) log KML2 (Conditional Cu [4]; pH 7.4): ≥20 ^b
- pCu(II) (Conditional Cu [4]; pH 7.4): ≥15
- Cu(I) log KML2 (Conditional Cu [5]; pH 7.4): 17.1 ± 0.2
- pCu(I) (Conditional Cu [5]; pH 7.4): 12.9
- competition with calcein for Cu(II) [6]: able to compete effectively for Cu(II) at both pH values
- cell-associated Cu, Fe and Zn content ([7]; 10 μM ligand alone, 1 h): Metal accumulation did not occur
- cell-associated Cu, Fe and Zn content [7, 21]: hyper accumulation of Cu, Zn, and Fe
- stoichiometry with Cu(II) (Stoichiometry with Cu [12]): 2L:1Cu(II)
- stoichiometry with Cu(I) (Stoichiometry with Cu [8]): Bis complexes
